Results taken from ChEMBL document CHEMBL4428077, “Synthesis and Biological Evaluation of N-((1-(4-(Sulfonyl)piperazin-1-yl)cycloalkyl)methyl)benzamide Inhibitors of Glycine Transporter-1” (J Med Chem, 2016).
Active and inactive are the calls of the source. The rule behind the calls is not given here.

What was measured:
[1] = biological target: T1, Sodium- and chloride-dependent glycine transporter 1 (Homo sapiens, UniProt P48067); test: Inhibition of glycine transporter-1B in human JAR cells assessed as reduction in [14C]glycine uptake preincubated for 10 mins followed by [14C]glycine addition measured after 3 hrs by scintillation proximity assay; format: cell-based
T1 sequence (P48067 whole entry): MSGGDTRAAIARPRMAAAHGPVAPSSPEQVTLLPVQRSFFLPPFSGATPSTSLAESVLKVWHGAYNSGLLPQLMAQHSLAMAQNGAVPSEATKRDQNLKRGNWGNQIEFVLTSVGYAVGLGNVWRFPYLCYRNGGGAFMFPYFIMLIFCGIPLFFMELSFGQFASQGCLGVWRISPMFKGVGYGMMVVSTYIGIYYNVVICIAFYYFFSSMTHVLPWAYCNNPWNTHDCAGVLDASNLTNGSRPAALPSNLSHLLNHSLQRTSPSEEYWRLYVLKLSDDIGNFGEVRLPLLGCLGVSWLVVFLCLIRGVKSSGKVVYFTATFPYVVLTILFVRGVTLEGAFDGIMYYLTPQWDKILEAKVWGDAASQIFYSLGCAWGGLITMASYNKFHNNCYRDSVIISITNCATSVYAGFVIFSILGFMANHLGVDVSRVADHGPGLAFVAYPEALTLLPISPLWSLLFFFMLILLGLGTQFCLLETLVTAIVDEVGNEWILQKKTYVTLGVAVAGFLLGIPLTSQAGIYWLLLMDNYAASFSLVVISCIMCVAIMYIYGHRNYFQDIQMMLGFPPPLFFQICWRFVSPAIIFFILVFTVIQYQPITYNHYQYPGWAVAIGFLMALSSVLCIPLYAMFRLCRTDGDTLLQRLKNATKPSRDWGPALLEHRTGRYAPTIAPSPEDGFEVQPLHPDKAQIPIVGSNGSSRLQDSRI
Method in brief: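 Whole-cell SPA in JAR cells, which endogenously express hGlyT-1b. Cells (50,000 per well) were attached overnight in RPMI/10% FBS at 37 °C, 5% CO₂. [¹⁴C]glycine was then added and incubated 3 h at 37 °C. The assay window was set with unlabeled glycine. A reference standard ran on each plate. IC₅₀ values are means of n ≥ 2.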

[2] = Metabolic stability in human liver microsomes assessed as parent compound remaining at 3 uM incubated for 15 mins by LC-MS analysis; format: ADME, Microsome; details: for Stability: microsomes, 0.25 h, 3 µM; for remaining at 0.25 h, 3 µM: liver microsomes, read-out: Stability
Method in brief: (§1)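 Liver microsomes incubated with compound at 3 μM for 15 min. Parent compound remaining was quantified by LC-MS.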

[3] = Metabolic stability in rat liver microsomes assessed as parent compound remaining at 3 uM incubated for 15 mins by LC-MS analysis; format: ADME, Microsome; details: for remaining at 0.25 h, 3 µM: liver microsomes, read-out: Stability; method in brief: as §1
[4] = biological target: T2, Sodium- and chloride-dependent glycine transporter 2 (Homo sapiens, UniProt Q9Y345); test: Inhibition of human glycine transporter-2 expressed in HEK293 cells assessed as reduction in [14C]glycine uptake preincubated for 10 mins followed by [14C]glycine addition measured after 3 hrs by scintillation proximity assay; format: cell-based
T2 sequence (Q9Y345 whole entry): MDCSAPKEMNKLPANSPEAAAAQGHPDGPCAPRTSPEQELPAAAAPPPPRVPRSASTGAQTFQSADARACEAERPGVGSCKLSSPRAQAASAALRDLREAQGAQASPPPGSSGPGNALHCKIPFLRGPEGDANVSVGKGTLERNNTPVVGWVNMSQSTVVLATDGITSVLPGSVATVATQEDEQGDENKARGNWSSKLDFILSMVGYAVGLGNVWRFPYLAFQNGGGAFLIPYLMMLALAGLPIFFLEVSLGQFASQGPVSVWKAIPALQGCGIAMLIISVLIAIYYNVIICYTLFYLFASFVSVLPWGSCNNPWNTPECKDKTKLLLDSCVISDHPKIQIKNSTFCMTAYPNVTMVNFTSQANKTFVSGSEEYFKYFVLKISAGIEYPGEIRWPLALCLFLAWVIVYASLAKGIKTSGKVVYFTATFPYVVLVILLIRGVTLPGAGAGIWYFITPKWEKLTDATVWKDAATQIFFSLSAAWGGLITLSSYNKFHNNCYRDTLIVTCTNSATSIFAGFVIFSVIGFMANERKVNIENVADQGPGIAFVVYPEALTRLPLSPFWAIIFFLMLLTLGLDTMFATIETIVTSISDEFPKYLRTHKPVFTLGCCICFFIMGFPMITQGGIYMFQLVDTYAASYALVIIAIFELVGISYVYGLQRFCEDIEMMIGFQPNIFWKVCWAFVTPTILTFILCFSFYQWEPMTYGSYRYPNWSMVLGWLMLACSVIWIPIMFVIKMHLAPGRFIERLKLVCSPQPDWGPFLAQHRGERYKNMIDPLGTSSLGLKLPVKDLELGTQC
Method in brief: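 HEK293 cells stably transfected with GlyT-2 (Geneticin-selected polyclonal population) were plated on poly-L-lysine-coated plates in DMEM/10% FBS and incubated overnight. The [¹⁴C]glycine uptake SPA was then run as for JAR cells: uptake buffer, 10 min room-temperature preincubation, 3 h incubation at 37 °C.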

Cynomolgus monkey [5] = test: In vivo inhibition of glycine transporter-1 in cynomolgus monkey assessed as increase in CSF glycine level at 0.3 to 10 mg/kg, po measured at 24 hrs post dose by LC-MS/MS analysis; format: functional, organism-based; details: Macaca fascicularis
Method in brief: (§2)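 Cynomolgus monkeys, n = 3 per group, given oral doses of 0.4, 1.5, 4.7 or 15.7 μmol/kg. Vehicle was 5% Solutol / 20% Captisol in 25 mM PBS, pH 2. CSF (about 0.30 mL) was drawn through subcutaneous ports with a sterile Huber needle predose and at 0.5, 1, 2, 3, 4, 8, 12 and 24 h. Matched blood was taken at each time. Mean ± SD.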

Cynomolgus monkey [6] = test: In vivo inhibition of glycine transporter-1 in cynomolgus monkey assessed as increase in CSF glycine level at 0.3 to 10 mg/kg, po measured at 2 to 4 hrs post dose by LC-MS/MS analysis; format: functional, organism-based; details: Macaca fascicularis; method in brief: as §2
[7] = biological target: T3, Sodium- and chloride-dependent glycine transporter 1 (Homo sapiens) (UniProt P48067); test: Competitive inhibition of glycine transporter-1 (unknown origin) expressed in HEK293 cells at 12 to 108 nM in presence of [3H]glycine by scintillation proximity assay; format: cell-based
T3 sequence (whole entry): T1 sequence (P48067 whole entry)
Method in brief: (§3)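 Whole-cell SPA glycine transport with transfected HEK-293 cells expressing GlyT-1. Increasing [³H]-glycine concentrations were run at several fixed inhibitor concentrations to derive B_max and K_d for glycine and judge the binding mode.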

[8] = Metabolic stability in human liver microsomes assessed as parent compound remaining at 3 uM incubated for 60 mins by LC-MS analysis; format: ADME, Microsome; details: read-out: Stability
[9] = biological target: T3, Sodium- and chloride-dependent glycine transporter 1 (Homo sapiens); test: Competitive inhibition of glycine transporter-1 (unknown origin) expressed in HEK293 cells at 0.62 to 17 nM in presence of [3H]glycine by scintillation proximity assay; format: cell-based; method in brief: as §3
[10] = Intrinsic clearance in human liver microsomes at 3 uM incubated up to 60 mins by LC-MS analysis; format: ADME, Microsome; details: read-out: CLH
Method in brief: (§4)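 Liver microsomes with a cofactor regeneration system and compound at 3 μM, incubated at 37 °C. Reactions were stopped at 0, 5, 15, 30, 45 and 60 min, in duplicate. Compound remaining was measured by LC-MS. ln(%remaining) was plotted against time, and the slope was normalized to protein to give CL_int. Testosterone at 10 μM served as control.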

[11] = Intrinsic clearance in rat liver microsomes at 3 uM incubated up to 60 mins by LC-MS analysis; format: ADME, Microsome; details: read-out: CLH; method in brief: as §4

| SMILES | IC50 [1] [nM] | IC50 [4] [µM] | remaining at 0.25 h, 3 µM [2] [%] | remaining at 0.25 h, 3 µM [3] [%] | also measured |
| --- | --- | --- | --- | --- | --- |
| CC(NC(=O)c1ccc(C(F)(F)F)cc1Cl)C1(N2CCN(S(=O)(=O)c3cn(C)nn3)CC2)CCC(F)(F)CC1.Cl (racemic) | 1.03 |  |  |  | Stability [2]: 54%; Stability ([3]; microsomes, 0.25 h, 3 µM): 66% |
| CCCS(=O)(=O)N1CCN(C2(CNC(=O)c3c(Cl)cccc3OC(F)(F)F)CCC(F)(F)CC2)CC1 | 29 | > 75 |  |  |  |
| CC(NC(=O)c1ccc(C(F)(F)F)cc1Cl)C1(N2CCN(S(=O)(=O)c3cn(C)nn3)CC2)CCC(F)(F)CC1 (single isomer, unassigned; (+)) |  |  |  |  | inhibition (Cynomolgus monkey [5]): inactive; inhibition (Cynomolgus monkey [6]): Active; inhibition [7]: Active |
| Cn1cnc(S(=O)(=O)N2CCN(C3(CNC(=O)c4ccc(F)cc4Cl)CCC(F)(F)CC3)CC2)c1 | 5.09 |  | 85 | 100 |  |
| CC(NC(=O)c1ccc(C(F)(F)F)cc1Cl)C1(N2CCN(S(=O)(=O)c3cn(C)nn3)CC2)CCC(F)(F)CC1.Cl (single isomer, unassigned; (-)) |  |  |  |  | Stability [2]: 51% |
| Cn1cc(S(=O)(=O)N2CCN(C3(CNC(=O)c4c(Cl)cccc4Cl)CCC(F)(F)CC3)CC2)nn1 | 1.27 | > 75 | 33 | 91 |  |
| Cn1cc(S(=O)(=O)N2CCN(C3(CNC(=O)c4c(F)cccc4F)CCC(F)(F)CC3)CC2)nn1 | 5.1 |  | 64 | 95 |  |
| CC(C)CS(=O)(=O)N1CCN(C2(CNC(=O)c3c(N)cccc3Cl)CCCCC2)CC1 |  | > 75 |  |  |  |
| Cn1cnc(S(=O)(=O)N2CCN(C3(CNC(=O)c4ccc(Cl)cc4Cl)CCC(F)(F)CC3)CC2)c1 | 5.29 | > 75 | 30 | 88 |  |
| Cn1cnc(S(=O)(=O)N2CCN(C3(CNC(=O)c4ccc(Cl)cc4Cl)CCCCC3)CC2)c1 | 2.14 |  |  |  | remaining at 1 h, 3 µM [8]: 5% |
| CN(CC[C@@H](Oc1ccc(-c2ccccc2)cc1)c1ccc(F)cc1)CC(=O)O |  |  |  |  | inhibition [9]: inactive |
| Cn1cc(S(=O)(=O)N2CCN(C3(CNC(=O)c4ccc(F)cc4Cl)CCC(F)(F)CC3)CC2)nn1 | 1.14 |  | 69 | 100 |  |
| Cn1cc(S(=O)(=O)N2CCN(C3(CNC(=O)c4ccc(Cl)cc4Cl)CCCCC3)CC2)cn1 | 146 | > 75 |  |  |  |
| Cn1cnc(S(=O)(=O)N2CCN(C3(CNC(=O)c4c(Cl)cccc4OC(F)(F)F)CCC(F)(F)CC3)CC2)c1 | 1.49 | > 75 | 9.2 | 91 |  |
| Cn1cc(S(=O)(=O)N2CCN(C3(CNC(=O)c4ccc(Cl)cc4Cl)CCC(F)(F)CC3)CC2)nn1 | 1.24 |  | 46 | 80 |  |
| Nc1cccc(Cl)c1C(=O)NCC1(N2CCN(S(=O)(=O)Cc3ccccc3)CC2)CCCCC1 | 9360 | > 75 |  |  |  |
| Cn1cnc(S(=O)(=O)N2CCN(C3(CNC(=O)c4ccc(C(F)(F)F)cc4Cl)CCC(F)(F)CC3)CC2)c1 | 2.35 | > 75 | 60 | 90 |  |
| CCCS(=O)(=O)N1CCN(C2(CNC(=O)c3ccc(C(F)(F)F)cc3C(F)(F)F)CCC(F)(F)CC2)CC1 | 8.4 | > 75 |  |  | microsomal CLint at 3 µM [10]: 19 µL/min/mg; microsomal CLint at 3 µM [11]: 4.9 µL/min/mg |
| CCCS(=O)(=O)N1CCN(C2(CNC(=O)c3c(Cl)cccc3Cl)CCC(F)(F)CC2)CC1 | 42.4 | > 75 |  |  | microsomal CLint at 3 µM [10]: 3.8 µL/min/mg; microsomal CLint at 3 µM [11]: 4.3 µL/min/mg |
| CCCS(=O)(=O)N1CCN(C2(CNC(=O)c3ccc(C(F)(F)F)cc3Cl)CCC(F)(F)CC2)CC1 | 12.6 |  |  |  | microsomal CLint at 3 µM [10]: 16 µL/min/mg; microsomal CLint at 3 µM [11]: 11 µL/min/mg |
| Cn1cc(S(=O)(=O)N2CCN(C3(CNC(=O)c4c(Cl)cccc4OC(F)(F)F)CCC(F)(F)CC3)CC2)nn1 | 0.726 | > 75 | 24 | 87 |  |
| CCCS(=O)(=O)N1CCN(C2(CNC(=O)c3c(C)cc(F)cc3OC)CCC(F)(F)CC2)CC1 | 28.5 | > 75 |  |  |  |
| Cn1cc(S(=O)(=O)N2CCN(C3(CNC(=O)c4ccc(Cl)cc4Cl)CCCCC3)CC2)nn1 | 1.54 | > 75 | 0 |  |  |
| Cn1cnc(S(=O)(=O)N2CCN(C3(CNC(=O)c4c(Cl)cccc4Cl)CCC(F)(F)CC3)CC2)c1 | 5.56 | > 75 | 22 | 94 |  |
| Cn1cc(S(=O)(=O)N2CCN(C3(CNC(=O)c4ccc(C(F)(F)F)cc4C(F)(F)F)CCC(F)(F)CC3)CC2)nn1 | 0.733 |  | 64 | 95 |  |
| Cn1cnc(S(=O)(=O)N2CCN(C3(CNC(=O)c4c(F)cccc4F)CCC(F)(F)CC3)CC2)c1 | 18.3 | > 75 | 72 | 92 |  |
| CCCS(=O)(=O)N1CCN(C2(CNC(=O)c3ccc(F)cc3Cl)CCC(F)(F)CC2)CC1 | 38.4 | > 75 |  |  |  |
